# NR2E3 ag-1 = NR2E3 (human) agonism | 320,000 compounds, 0.12% hits | Q9Y5X4 | AID 2300 | inhibition of corepressor binding, % at 4.78 µM | GST-NR2E3/biotin-RetCOR TR-FRET, 1536-well;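 active = percent inhibition above the cutoff of mean plus 3 SD of all tested compounds, set per screening campaign, cut at about 20% in these data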
#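 Format: 1536-well format; test system: GST-NR2E3 and biotin-RetCOR proteins; read-out basis: percent inhibition of TR-FRET ratio; timing: 5 h incubation at 4 °C; detection: time-resolved FRET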
# NR2E3 ag-2 = human photoreceptor-specific nuclear receptor agonism | Q9Y5X4 | CHO-S Gal4-NCOR/VP16-NR2E3 two-hybrid, luciferase | 360,000 compounds, 0.35% hits | inhibition of corepressor binding, % at 3.98 µM;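 active = inhibition above the mean of all tested compounds plus 3 SD, cut at about 70% in these data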;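 note: higher means lower luciferase signal from less NR2E3 corepressor binding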
# PG9 binder = PG9 antibody binding by small molecule; AID 624416; inhibition, % at 6.7 µM; 360,000 compounds, 0.43% hits; TR-FRET gp120-PG9 antibody binding; in the data active = inhibition above about 8.5%
# NR1D1 modulator = modulators of human Rev-erb alpha DNA binding. 370,000 compounds, 0.79% hits. Rev-erbα–FITC-DNA binding, fluorescence polarization, 90 min. P20393. AID 1259318. activity, % at 10 µM;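 active = activity above about 14%, limit read from the data; passing the limit was not always enough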
# Target sequence (P20393 whole entry, looked up): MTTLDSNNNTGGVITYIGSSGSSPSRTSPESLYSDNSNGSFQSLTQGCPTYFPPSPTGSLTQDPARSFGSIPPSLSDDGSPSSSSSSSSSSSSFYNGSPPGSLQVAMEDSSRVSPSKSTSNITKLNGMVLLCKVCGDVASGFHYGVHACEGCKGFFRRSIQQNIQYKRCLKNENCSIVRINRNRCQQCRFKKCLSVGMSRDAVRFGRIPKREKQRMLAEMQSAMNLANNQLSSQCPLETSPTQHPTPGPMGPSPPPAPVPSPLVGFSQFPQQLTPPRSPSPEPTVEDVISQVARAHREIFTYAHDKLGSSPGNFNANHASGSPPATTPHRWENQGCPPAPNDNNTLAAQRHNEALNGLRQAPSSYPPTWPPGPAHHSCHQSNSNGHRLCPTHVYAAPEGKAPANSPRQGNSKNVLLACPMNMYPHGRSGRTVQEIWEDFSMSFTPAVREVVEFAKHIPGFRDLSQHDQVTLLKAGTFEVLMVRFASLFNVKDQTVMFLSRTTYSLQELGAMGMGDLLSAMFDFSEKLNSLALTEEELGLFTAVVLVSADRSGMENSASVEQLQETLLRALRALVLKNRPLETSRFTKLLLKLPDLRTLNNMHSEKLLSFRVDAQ
# PG9 bind confirm = confirmation of small molecules binding HIV-1 gp120 antibody PG9; 1,500 compounds, 90% hits; shares compounds with PG9 binder; inhibition, % at 6.7 µM; TR-FRET PG9 antibody binding, biochemical; AID 651571; in the data active = inhibition above about 9%
# PGV04 counter = binds control antibody PGV04 in PG9 binder counter-screen | shares compounds with PG9 binder | TR-FRET PGV04 antibody-gp120 binding, biochemical | inhibition, % at 6.7 µM | 1,500 compounds, 95% hits | AID 651604; in the data active = inhibition above about 9.5%
# PG9 binder DR = small molecules binding HIV-1 gp120 antibody PG9; shares compounds with PG9 binder; TR-FRET PG9 antibody-gp120 binding inhibition; IC50, µM; 95 tested, under 10 active; AID 651848; in the data active = IC50 below about 10 µM
# PGV04 DR counter = counter-screen for PG9 binders: binding to control antibody PGV04 | shares compounds with PG9 binder | TR-FRET binding to control antibody PGV04 | IC50, µM | 95 compounds, 20% hits
# PG126 DR counter = counter-screen for PG9 binders: binding to control antibody PG126. 95 compounds, 20% hits. TR-FRET binding to antibody PG126, counterscreen. IC50, µM. AID 651939. shares compounds with PG9 binder
# Hits are given with their value; . = inactive; / = no result shown. Most compounds without a hit are left out; they make up all but 1.5% or so of the library. Cut-off read from the data, not from the text of the source, unless noted: active = IC50 below about 9 µM; inactive = the rest.
SMILES,NR2E3 ag-1,NR2E3 ag-2,PG9 binder,NR1D1 modulator,PG9 bind confirm,PGV04 counter,others
COc1cccc(C2C(C(=O)c3cc4ccccc4o3)=C(O)C(=O)N2CCN(C)C)c1OC (stereo not given),.,.,29.5,.,32.7,53.9,
Cc1cc(NC(=O)CN(C)CC(=O)Nc2ccc(Cl)cc2)no1,/,.,.,.,/,/,
Cc1cc(SCCC(=O)O)nc2c(C)cccc12,.,.,11.0,.,14.2,17.7,
Cc1[nH]n2c(=O)cc(C(C)C)nc2c1-c1ccccc1,.,.,.,.,/,/,
N=c1oc2ccccc2cc1-c1nc(-c2ccc(Cl)cc2)cs1,.,.,10,.,8.8,13,
CCCc1nc2ccccc2c(=O)n1CC(=O)c1ccc(OC)cc1,.,.,10.0,.,11,15,
CCOc1ccc(/C(O)=C2/C(=O)C(=O)N(c3ccccn3)C2c2ccc(F)cc2)c(C)c1 (stereo not given),.,.,10,.,18,24,
COc1ccccc1CCNC(=O)c1cc(-c2ccccn2)nc2ccccc12,/,.,27.0,.,22.1,31.8,
Cc1cc2n(n1)C(c1cn(-c3ccccc3)nc1C)Nc1c(C)cccc1-2 (stereo not given),.,.,15.1,.,15.3,22.1,
COc1cccc(C2C(C(=O)c3cc4ccccc4o3)=C(O)C(=O)N2CCN2CCOCC2)c1 (stereo not given),.,.,14.8,.,31.1,53.9,
N=C1/C(=C\c2ccc(OC(=O)c3ccccc3Cl)cc2)C(=O)N=C2SC(N3CCOCC3)=NN12,.,.,.,.,/,/,
COc1ccc(OC(F)(F)F)cc1CC1(C)C(=O)Nc2c(Cl)ccc(Cl)c21 (stereo not given),/,.,/,/,/,/,
CN1CCN(S(=O)(=O)c2ccc3c(c2)OCCO3)CC1,.,.,.,.,/,/,
Cc1cc(NC(=O)CSc2nc3ccsc3c(=O)n2CCCCC(=O)O)no1,.,.,.,.,/,/,
CCc1cc2c(SCC(=O)Nc3cc(C)on3)ncnc2s1,.,.,22,.,32,48,
O=C1c2[nH]nc(-c3ccccc3O)c2C(c2cccc(Cl)c2)N1CC1CCCO1 (stereo not given),.,.,8.6,.,25,19,PG9 binder DR=.;PGV04 DR counter=.;PG126 DR counter=.
C#CCNC(=O)C[C@H]1C[C@@]2(C(=O)OC)C(=C[C@H](C3CCCC3)O[C@@H]2C)N(CCC2=CCCCC2)C1=O,/,/,/,.,/,/,
COc1ccc(CNC(=O)c2sc(=O)n(Cc3cc(Cl)ccc3OC)c2C)cc1,/,.,.,.,/,/,
COC(=O)[C@H](C(C)C)N1CCc2nnn(CC3CCCCC3)c2-c2ccccc2S1(=O)=O,/,/,/,.,/,/,
COc1ccc2ccccc2c1C=Nn1c(-c2cc(-c3ccccc3)n[nH]2)n[nH]c1=S,/,/,/,.,/,/,
Cc1cccc(-n2c(-c3ccco3)n[nH]c2=S)c1,.,.,13.6,.,17.0,19.5,
Cc1ccc(CNC(=O)CSc2nc(C)cc(C)c2C#N)cc1,.,.,57.6,.,38.8,45.5,
CCOC(=O)c1csc(NC(=O)C2CCCN(S(=O)(=O)c3cc(OC)ccc3OC)C2)n1 (stereo not given),/,/,/,.,/,/,
O=C1C(=O)N(CCCN2CCOCC2)C(c2ccc(Cl)cc2)/C1=C(\O)c1ccc2c(c1)OCCO2 (stereo not given),.,.,10.0,.,22.7,26.7,
Cc1ccccc1NC(=O)C1CCN(c2cc(-c3ccccc3)nc3ncnn23)CC1,.,.,8.8,.,16.9,27.0,
SMILES,NR2E3 ag-1,NR2E3 ag-2,PG9 binder,NR1D1 modulator,PG9 bind confirm,PGV04 counter,others
O=C(NCc1ccccc1)OCCN1C(=O)CCC12CCC(c1ccc(Cl)cc1)CC2 (stereo not given),/,/,/,.,/,/,
CCCCNS(=O)(=O)c1ccc2nc(-c3cccnc3)cc(C(=O)NCCCOC)c2c1,.,.,11.3,.,12.6,14.8,
Cc1ccc(C)c(NC(=O)CN(C)C(=O)c2cccc(S(=O)(=O)N3CCCC3)c2)c1,/,.,.,.,/,/,
Cc1ccc2nc(SCC(=O)NCc3ccco3)c(C#N)cc2c1,.,.,13.3,.,10.7,17.8,
c1ccc(Cn2ccc3ccc(-c4ccc5ccn(Cc6ccc(-c7ccccc7)cc6)c5c4)cc32)cc1,/,/,/,.,/,/,
O=C(Nc1ccc(Br)cc1)c1ccc2ncsc2c1,.,.,.,.,/,/,
O=C(Nc1ccc(F)c(S(=O)(=O)N2CCOCC2)c1)C1CCCCC1,.,.,.,.,/,/,
Cc1cc(SCC(=O)NC2(C#N)CCCCC2)nc2c(C)cccc12,.,.,22.9,.,31.2,36.5,
CSc1ncccc1C(=O)OCc1ccc(C#N)cc1,.,.,9.8,.,15,20,
CC(c1ccccc1)N1CC[C@H]2C=CC[C@@H](C(=O)Nc3ccc(F)c(F)c3)[C@H]2C1=O (stereo not given in full),/,/,/,.,/,/,
Cc1cccc(-n2c(-c3ccc(Br)o3)n[nH]c2=S)c1,.,.,.,.,/,/,
CCCC#Cc1ccc(CC[C@H]2O[C@H]3CC[C@@H](CO)O[C@H]3C[C@H]2NC(=O)CN2CCOCC2)cc1,/,/,/,.,/,/,
O=C1Cc2c([nH]c3ccc(Br)cc23)-c2ccccc2N1,/,.,11,.,16,22,
CSc1ncccc1C(=O)OCC(=O)Nc1ccc(Cl)cn1,/,.,17,.,9.9,15,
Cc1ccc(CN2CCCCC(NC(=O)c3ccccc3C)C2=O)cc1 (stereo not given),/,/,/,.,/,/,
O=c1cnnc(N/N=C/C2CC=CCC2)[nH]1 (stereo not given),.,.,.,.,/,/,
CC(C)Oc1ccc(C(=O)Nc2ccc(NC(=O)c3ccco3)c(Cl)c2)cc1,.,.,11,.,16,23,
Cc1cc(C)c2nc(-c3ccccn3)cc(C(=O)NCCc3ccc(S(N)(=O)=O)cc3)c2c1,.,.,29.9,.,23.4,39.9,
Cc1ccc(C(=O)Nc2nc3ccccc3n3nnnc23)cc1,.,.,.,.,/,/,
CC(=O)c1sc(C(C)(C)C)cc1NC(=O)CCC(=O)O,.,.,10,.,19,23,
CC(C)c1nc2sc3c(=O)[nH]cnc3c2c2c1CCC2,.,.,9.6,.,20,26,
COc1cccc(-n2nnnc2SCC(=O)NCc2ccc3c(c2)OCO3)c1,.,.,.,.,/,/,
